This is an account of results in ChEMBL document CHEMBL1122666, “Bile acids with a cyclopropyl-containing side chain. 1. Preparation and properties of 3 alpha, 7 beta-dihydroxy-22,23-methylene-5 beta-cholan-24-oic acid” (J Med Chem, 1984).

The species named for series [1] is Rattus norvegicus. The series is described as follows: Compound was evaluated for Phospholipid secretion. The series is classed as functional. A digest of the protocol: (§1)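 Male Sprague–Dawley rats (300-330 g) were anesthetized with ethyl carbamate and the bile was collected. Bile acids were given i.v. as sodium salts via the femoral vein at 50 mg per animal, five rats per group, and bile was sampled at 15-min intervals. Flow volume and bile acid, cholesterol and phospholipid concentrations were measured by enzymatic assays. Controls were five rats; values are mean ± SD.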

For series [2], the species on record is Rattus norvegicus. Briefly: Compound was evaluated for Percent hepatic uptake. It is filed as functional. The gist of the method: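 Single-pass isolated perfused rat liver; perfusate Krebs-Ringer bicarbonate pH 7.4 with glucose and 3% w/v fatty-acid-free bovine serum albumin, Evans blue (1 mg/g liver) as flow/recovery marker. 200 μL of 10-µmol/L bile acid injected; outflow collected at 10-s intervals, bile acid measured enzymatically (3α-hydroxysteroid dehydrogenase), Evans blue at 610 nm. Outflow corrected for Evans blue; uptake = 100% − outflow.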

For series [3], the species on record is Rattus norvegicus. The series is described as follows: Compound was evaluated for Bile flow. The series is classed as functional. The gist of the method: as §1
Series [4] deals with Serum albumin (Homo sapiens) (UniProt P02768). The series is described as follows: Compound was evaluated for Albumin affinity constant.
Series [5] in a line: Compound was evaluated for physico-chemical property of Critical micellar concentration (CMC). It is filed as ADME. A digest of the protocol:
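For the CMC, sodium salt solutions from 0.1 to 100 mmol were adjusted to pH 8.00 with NaOH and rotated for 1 day at room temperature in the dark with excess Azulene or Orange OT dye. After 0.22-µm filtration, absorbance was read at 580 or 490 nm and plotted against bile salt concentration. Values are mean ± SD of five determinations.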

Series [6] can be described thus: Compound was evaluated for physico-chemical property of Constant, pKa. It is filed as physicochemical.
The species entered for series [7] is Rattus norvegicus. The series is described as follows: Compound was evaluated for Cholesterol secretion. It is filed as functional. The gist of the method: as §1
A short description of series [8]: Compound was evaluated for physico-chemical property of Water solubility (bile acid) at 25 degree C. The series is classed as ADME. A digest of the protocol:
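For solubility, solutions were held for 1 month, filtered through 0.22 µm, and methanol was added to prevent crystallization. Dissolved bile acid was quantified enzymatically with 3α-hydroxysteroid dehydrogenase.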

Series [9] is filed under the species Rattus norvegicus. Briefly: Compound was evaluated for Bile acid secretion. It is filed as functional. A digest of the protocol: as §1

Converted amounts (≈) assume the structure as drawn.

For the compound `CC(C1CC1C(=O)O)C1CC[C@H]2[C@@H]3[C@@H](O)CC4C[C@H](O)CCC4(C)[C@H]3CCC12C` (some centres not stated), the Secretion in the series listed under Rattus norvegicus [1] was 9.5 µM/h/kg; in the series filed under Rattus norvegicus [7] it was 2.7 µM/h/kg; in the series listed under Rattus norvegicus [9] it was 97 µM/h/kg. The same compound returned an Intake in the series listed under Rattus norvegicus [2] of 46%. The Bile flow in the series filed under Rattus norvegicus [3] is 1.68 mL/h. The Affinity constant in series [4] is on record as 68000 l M-1. The same compound displayed a CMC in series [5] of 15.5 mM. Besides, in series [6], the pKa came out at 5.01. In series [8], this compound came in with a solubility of 11.8 µM (≈ 4.77 µg/mL).
As to `C[C@H](CCC(=O)O)[C@H]1CC[C@H]2[C@@H]3[C@@H](O)C[C@@H]4C[C@H](O)CC[C@]4(C)[C@H]3CC[C@]12C` [URSODIOL], the Secretion in the series listed under Rattus norvegicus [1] was found to be 6.47 µM/h/kg; in the series filed under Rattus norvegicus [7], 2.12 µM/h/kg; in the series listed under Rattus norvegicus [9], 98 µM/h/kg. In the series listed under Rattus norvegicus [2], this compound registered an Intake of 50%. In addition, in the series filed under Rattus norvegicus [3], the Bile flow was determined as 1.08 mL/h. The CMC in series [5] was determined as 19 mM. The pKa in [6] came to 5.08. The concentration in solution in series [8] (solubility) was 9 µM (≈ 3.53 µg/mL).
